Measured values: ChEMBL document CHEMBL4689842, “EUbOPEN Chemogenomics Library wave 1” (2021)
Several values for one entry are separate records, joined by “and”; a condition that tells them apart may be missing. Equal entries are not always repeated.

Test system: Fibroblast
Assay: Multiplex assay against human fibroblast
Format: toxicity, cell-based
Conditions: 10 µM, compound concentration 10 uM
Summary of the method: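 Phenotypes for tubulin, mitochondrial mass and membrane permeability are expressed as per cents of healthy-nucleus cells. Cells were stained live at seeding with Hoechst33342, BioTracker Green Microtubule Cytoskeleton Dye, MitoTracker Red and Annexin V Alexa Fluor 680, then imaged after compound addition on a CQ1 microscope at 37°C and 5% CO2. Machine-learning gating in CellPathfinder separated Hoechst high-intensity objects from normal cells, divided normal cells by nuclear state (healthy, pyknosed, fragmented) and divided pyknosed cells into mitotic or apoptotic.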

O=C(NCCN1CCOCC1)c1ccc2c(c1)C(=O)c1ccc(Nc3ccc(F)c(NC(=O)c4ccccc4)c3)cc1CC2 [FS-694]
Population Apoptotic (%) (12 h, replicate 1): 65% and 38%
Population Fragmented Nuclei (%) (12 h, replicate 1): 35% and 51%
Population Healthy Nuclei (%) (12 h, replicate 1): 49% and 32%
Population Mitotic Cells (%) (12 h, replicate 1): 34% and 61%
Population Normal (%) (12 h, replicate 1): 81% and 29%
Population Pyknosed Nuclei (%) (12 h, replicate 1): 14%
Population Tubulin-Different-Phenotype (%) (12 h, replicate 1): 20% and 24%
Total Cell Count (12 h, replicate 1): 371 and 970
Population Apoptotic (%) (12 h, replicate 2): 72% and 68%
Population Fragmented Nuclei (%) (12 h, replicate 2): 57%
Population Healthy Nuclei (%) (12 h, replicate 2): 27% and 29%
Population Hoechst High Intensity Objects (%) (12 h, replicate 2): 44% and 82%
Population Membrane Permeable-Phenotype (%) (12 h, replicate 2): 21% and 20%
Population Mitochondria Different-Phenotype (%) (12 h, replicate 2): 15% and 0%
Population Mitotic Cells (%) (12 h, replicate 2): 27% and 31%
Population Pyknosed Nuclei (%) (12 h, replicate 2): 15% and 13%
Population Apoptotic (%) (24 h, replicate 1): 44% and 59%
Population Fragmented Nuclei (%) (24 h, replicate 1): 50% and 35%
Population Healthy Nuclei (%) (24 h, replicate 1): 36% and 50%
Population Membrane Permeable-Phenotype (%) (24 h, replicate 1): 8%
Population Mitochondria Different-Phenotype (%) (24 h, replicate 1): 13% and 7%
Population Mitotic Cells (%) (24 h, replicate 1): 55% and 40%
Population Normal (%) (24 h, replicate 1): 34% and 80%
Population Pyknosed Nuclei (%) (24 h, replicate 1): 13% and 14%
Population Tubulin-Different-Phenotype (%) (24 h, replicate 1): 25% and 24%
Total Cell Count (24 h, replicate 1): 927 and 391
Population Apoptotic (%) (24 h, replicate 2): 80% and 55%
Population Fragmented Nuclei (%) (24 h, replicate 2): 43% and 57%
Population Healthy Nuclei (%) (24 h, replicate 2): 40% and 27%
Population Hoechst High Intensity Objects (%) (24 h, replicate 2): 50% and 77%
Population Membrane Permeable-Phenotype (%) (24 h, replicate 2): 16% and 15%
Population Mitochondria Different-Phenotype (%) (24 h, replicate 2): 20% and 0%
Population Mitotic Cells (%) (24 h, replicate 2): 20% and 44%
Population Normal (%) (24 h, replicate 2): 50% and 22%
Population Pyknosed Nuclei (%) (24 h, replicate 2): 16% and 15%
Population Tubulin-Different-Phenotype (%) (24 h, replicate 2): 20% and 9%
